Read-outs that look alike come from different tables or passages of the source.
Columns and labels:
[1] = format: in vivo, human
Method in brief: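 Adults with advanced solid tumours (ECOG 0–1; TP53 wild-type or unknown) received oral test compound on day 1 of 21-day cycles or days 1 and 8 of 28-day cycles, until progression or unacceptable toxicity. Antiemetic prophylaxis followed guidelines. AE incidence and severity were graded per NCI CTCAE v5.0 and summarised descriptively.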

[2] = Pharmacokinetic analysis of blood samples after oral brigimadlin; format: in vivo, human; details: for AUC(0-inf) / Cmax: oral
Method in brief: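 Oral test compound given to patients with advanced solid tumours, on day 1 of 21-day cycles or days 1 and 8 of 28-day cycles. Cycle 1 blood taken 5 min pre-dose, 1–8 h post-dose on day 1, then once on days 2, 3, 4, 5 and 8. Later cycles: pre-dose and 6 h, day 2, plus days 3 and 8 in cycle 2. Cmax and AUC by noncompartmental analysis.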

Which results are given for `Cc1c(C(=O)O)ccc2c3n(nc12)[C@@H]1[C@H](C3)N(CC2CC2)[C@@]2(C(=O)Nc3cc(Cl)ccc32)[C@H]1c1cccc(Cl)c1F` [brigimadlin]?
TRAE Increased alanine aminotransferase, Grade ≥3 ([1]; D1D8q4w (n = 25)): 0 n (%); TRAE Increased aspartate aminotransferase, All grades ([1]; D1D8q4w (n = 25)): 1 (4.0) n (%); TRAE Increased aspartate aminotransferase, Grade ≥3 ([1]; D1D8q4w (n = 25)): 0 n (%); TRAE Nausea, All grades ([1]; D1D8q4w (n = 25)): 19 (76.0) n (%); TRAE Nausea, Grade ≥3 ([1]; D1D8q4w (n = 25)): 0 n (%); TRAE Neutropenia, All grades ([1]; D1D8q4w (n = 25)): 6 (24.0) n (%); TRAE Neutropenia, Grade ≥3 ([1]; D1D8q4w (n = 25)): 5 (20.0) n (%); TRAE Thrombocytopenia, Grade ≥3 ([1]; D1D8q4w (n = 25)): 5 (20.0) n (%); TRAE Vomiting, All grades ([1]; D1D8q4w (n = 25)): 15 (60.0) n (%); TRAE Vomiting, Grade ≥3 ([1]; D1D8q4w (n = 25)): 1 (4.0) n (%); patients with nausea leading to dose reduction ([1]; D1q3w): three; patients with thrombocytopenia leading to dose reduction ([1]; D1q3w): four; serious AE neutropenia ([1]; D1q3w): three; serious AE thrombocytopenia ([1]; D1q3w): three; Any AE ([1]; D1q3w (n = 29)): 29 (100.0) n (%); Any AE (any cause) leading to study drug discontinuation ([1]; D1q3w (n = 29)): 2 (6.9) n (%); Any AE (any cause) leading to study drug dose reduction ([1]; D1q3w (n = 29)): 11 (37.9) n (%); Any TRAE ([1]; D1q3w (n = 29)): 27 (93.1) n (%); Any grade ≥3 AE ([1]; D1q3w (n = 29)): 21 (72.4) n (%); Any grade ≥3 TRAE ([1]; D1q3w (n = 29)): 17 (58.6) n (%); Serious AEs (any cause) ([1]; D1q3w (n = 29)): 9 (31.0) n (%); TRAE Alopecia, All grades ([1]; D1q3w (n = 29)): 6 (20.7) n (%); TRAE Alopecia, Grade ≥3 ([1]; D1q3w (n = 29)): 0 n (%); TRAE Anemia, All grades ([1]; D1q3w (n = 29)): 12 (41.4) n (%); TRAE Anemia, Grade ≥3 ([1]; D1q3w (n = 29)): 3 (10.3) n (%); TRAE Decreased appetite, All grades ([1]; D1q3w (n = 29)): 10 (34.5) n (%); TRAE Decreased appetite, Grade ≥3 ([1]; D1q3w (n = 29)): 0 n (%); TRAE Decreased lymphocyte count, All grades ([1]; D1q3w (n = 29)): 5 (17.2) n (%); TRAE Decreased lymphocyte count, Grade ≥3 ([1]; D1q3w (n = 29)): 3 (10.3) n (%); TRAE Decreased weight, All grades ([1]; D1q3w (n = 29)): 3 (10.3) n (%); TRAE Decreased weight, Grade ≥3 ([1]; D1q3w (n = 29)): 0 n (%); TRAE Decreased white blood cell count, All grades ([1]; D1q3w (n = 29)): 9 (31.0) n (%); TRAE Decreased white blood cell count, Grade ≥3 ([1]; D1q3w (n = 29)): 5 (17.2) n (%); TRAE Diarrhea, All grades ([1]; D1q3w (n = 29)): 8 (27.6) n (%); TRAE Diarrhea, Grade ≥3 ([1]; D1q3w (n = 29)): 0 n (%); TRAE Dysgeusia, All grades ([1]; D1q3w (n = 29)): 5 (17.2) n (%); TRAE Dysgeusia, Grade ≥3 ([1]; D1q3w (n = 29)): 0 n (%); TRAE Fatigue, All grades ([1]; D1q3w (n = 29)): 15 (51.7) n (%); TRAE Fatigue, Grade ≥3 ([1]; D1q3w (n = 29)): 1 (3.4) n (%); TRAE Gastroesophageal reflux disease, All grades ([1]; D1q3w (n = 29)): 2 (6.9) n (%); TRAE Gastroesophageal reflux disease, Grade ≥3 ([1]; D1q3w (n = 29)): 0 n (%); TRAE Increased alanine aminotransferase, All grades ([1]; D1q3w (n = 29)): 3 (10.3) n (%); TRAE Increased alanine aminotransferase, Grade ≥3 ([1]; D1q3w (n = 29)): 0 n (%); TRAE Increased aspartate aminotransferase, All grades ([1]; D1q3w (n = 29)): 4 (13.8) n (%); TRAE Increased aspartate aminotransferase, Grade ≥3 ([1]; D1q3w (n = 29)): 0 n (%); TRAE Nausea, All grades ([1]; D1q3w (n = 29)): 21 (72.4) n (%); TRAE Nausea, Grade ≥3 ([1]; D1q3w (n = 29)): 4 (13.8) n (%); TRAE Neutropenia, Grade ≥3 ([1]; D1q3w (n = 29)): 8 (27.6) n (%); TRAE Thrombocytopenia, All grades ([1]; D1q3w (n = 29)): 15 (51.7) n (%); TRAE Thrombocytopenia, Grade ≥3 ([1]; D1q3w (n = 29)): 9 (31.0) n (%); TRAE Vomiting, All grades ([1]; D1q3w (n = 29)): 13 (44.8) n (%); TRAE Vomiting, Grade ≥3 ([1]; D1q3w (n = 29)): 0 n (%); TRAE neutropenia grade 3 ([1]; all 54 patients): 9.3%; TRAE neutropenia grade 4 ([1]; all 54 patients): 14.8%; TRAE thrombocytopenia grade 3 ([1]; all 54 patients): 13.0%; TRAE thrombocytopenia grade 4 ([1]; all 54 patients): 13.0%; grade ≥3 TRAE neutropenia ([1]; all 54 patients): 24.1%; grade ≥3 TRAE thrombocytopenia ([1]; all 54 patients): 25.9%; patients with a grade ≥3 AE ([1]; all 54 patients): 61.1%; patients with a serious AE ([1]; all 54 patients): 33.3%; patients with grade ≥3 TRAEs ([1]; all 54 patients): 46.3%; patients with investigator-reported TRAEs ([1]; all 54 patients): 92.6%; TRAE nausea ([1]; all 54 patients, all grades): 74.1%; TRAE vomiting ([1]; all 54 patients, all grades): 51.9%; treatment discontinuation due to a hematologic TRAE ([1]; both treatment arms): no patient discontinued treatment with brigimadlin due to a hematologic TRAE; dose linearity of plasma exposure (Cmax and AUC0-inf) ([2]; after the first dose, both arms, dose range 5 to 80 mg): no significant deviation from linearity; dose linearity of plasma exposure (Cmax and AUC0-inf) ([2]; dose range 10 to 60 mg): no significant deviation from linearity; AUC(0-inf) ([2]; human, plasma, 60 mg): 121 µM·h; Cmax ([2]; human, plasma, 60 mg): 2.48 µM; AUC(0-inf) ([2]; human, plasma, 80 mg): 339 µM·h; Cmax ([2]; human, plasma, 80 mg): 4.8 µM; half-life ([2]; human, plasma, po, half-life, patients, as summarised in Discussion): 30 to 60 h
